Data taken from ChEMBL document CHEMBL3272127, “Synthesis and kinetic evaluation of S- and N-substituted cysteinylglycines as inhibitors of glyoxalase I” (J Med Chem, 1977).
The source made the active and inactive calls. No cut-off for these calls is given here. Square brackets hold non-standard residues; d marks the D form. Peptide text beside a SMILES is read from it. * marks the point of attachment. Bn = c1ccc(C*)cc1; GABA = NCCCC(=O)O; βAla = NCCC(=O)O

Tests used:
[1] = Noncompetitive inhibition of yeast glyoxalase 1 assessed as inhibition of product formation by double reciprocal plot method; set-up: species or system Saccharomyces cerevisiae
How it was run: (§1)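 Yeast glyoxalase I, diluted to 20 µg/ml in 30% glycerin with 0.1% BSA. Assays ran at 30 °C in 0.05 M phosphate buffer, pH 6.6. Methylglyoxal, reduced glutathione, inhibitor and buffer were preincubated 3 min to form the hemimercaptal, then enzyme was added. Product formation was followed at 240 nm.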

[2] = system: Saccharomyces cerevisiae; assay: Synergistic binding affinity to active site of yeast glyoxalase 1 using hemimercaptal as substrate at 0.1 to 0.3 mM in presence of free glutathione
How it was run: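 Yonetani–Thorell analysis with yeast glyoxalase I at 30 °C, pH 6.6 phosphate, read at 240 nm. Reciprocal velocity was plotted against inhibitor concentration at fixed hemimercaptal substrate and fixed free glutathione levels of 0.1, 2.0 or 5.0 mM.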

[3] = system: Saccharomyces cerevisiae; assay: Binding affinity to active site of yeast glyoxalase 1 using hemimercaptal as substrate at 0.005 to 0.015 mM in presence of free glutathione
[4] = system: Saccharomyces cerevisiae; assay: Competitive inhibition of yeast glyoxalase 1 assessed as inhibition of product formation by double reciprocal plot method; how it was run: as §1
[5] = Binding affinity to yeast glyoxalase 1 assessed as inhibition of product formation by double reciprocal plot method; set-up: species or system Saccharomyces cerevisiae; how it was run: as §1
[6] = Ratio of Km for yeast glyoxalase 1 to Km for mouse liver glyoxalase
[7] = system: Saccharomyces cerevisiae; assay: Activity of yeast glyoxalase 1; how it was run: as §1
[8] = species on record: Mus musculus; assay: Activity of mouse liver glyoxalase

Structure (SMILES) | Ki ([1]; read-out: Ki) | also measured
O=C(O)CCCC(=O)N[C@@H](CSCc1ccc(Br)cc1)C(=O)NCC(=O)O | 320 µM | Activity [2]: Active
N[C@@H](CSCc1ccc(Br)cc1)C(=O)NCC(=O)O | 580 µM | –
NCCC(=O)N[C@@H](CSCc1ccc(Br)cc1)C(=O)NCC(=O)O | 1500 µM | –
O=C(O)CCCC(=O)N[C@@H](CSCc1ccccc1)C(=O)NCC(=O)O | 3000 µM | –
O=C(O)CCC(=O)N[C@@H](CSCc1ccccc1)C(=O)NCC(=O)O | 4500 µM | –
N[C@@H](CSCc1ccccc1)C(=O)NCC(=O)O | – | Ki [1]: Not Active
N[C@@H](CCC(=O)N[C@@H](CSCc1ccc(Br)cc1)C(=O)NCC(=O)O)C(=O)O | – | Activity [3]: Active; inhibition [4]: Active
NCCCC(=O)N[C@@H](CSCc1ccccc1)C(=O)NCC(=O)O (H-[GABA]-Cys(Bn)-Gly-OH) | 4100 µM | –
NCCC(=O)N[C@@H](CSCc1ccccc1)C(=O)NCC(=O)O (H-[βAla]-Cys(Bn)-Gly-OH) | 5300 µM | –
CC(=O)C(O)SC[C@H](NC(=O)CC[C@H](N)C(=O)O)C(=O)NCC(=O)O (stereo partly drawn) | – | inhibition [4]: Active; Kd [5]: 3100 µM; Ratio [6]: 10; Km [7]: 500 µM; Km [8]: 57 µM
NCCCC(=O)N[C@@H](CSCc1ccc(Br)cc1)C(=O)NCC(=O)O | 1200 µM | –
O=C(O)CCC(=O)N[C@@H](CSCc1ccc(Br)cc1)C(=O)NCC(=O)O | 400 µM | –
